TRPC4 act: TRPC4 (mouse) channel activation | B-score at 10 µM | hit rate 0.49% among 310,000 | HEK293 TRPC4beta/mu-opioid, Fluo4 calcium fluorescence; stronger effect = higher value | AID 2237;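 active means B-score above 5 SD of library B-scores, and initial fluorescence ratio not above library mean plus 5 SD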;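 further: positive B-score marks a calcium rise read as TRPC4 activation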
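Material: TRPC4beta and mu-opioid receptor HEK293 stable cells | Incubation: 45 min room-temperature Fluo4 loading, 110 s read | Detection: Kinetic Fluo4 calcium fluorescence | Measure: Integrated baseline-normalised fluorescence ratio, converted to per-well B score | Benchmarks: Low control buffer alone, high control maximal DAMGO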
TRPC6 inhibitor: blocks the mouse TRPC6 cation channel; Q61143; HEK293-TRPC6, membrane potential dye, ACh-evoked depolarization; stronger effect = lower value; B-score at 10 µM; hit rate 1.1% among 310,000;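 active means B-score under library mean minus 3 SD, initial fluorescence not abnormally high, positive integrated signal ratio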;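 further: B-score derived from integrated fluorescence ratio over the kinetic read; more negative B-score means stronger inhibition of depolarization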
Target sequence (Q61143 whole entry, looked up): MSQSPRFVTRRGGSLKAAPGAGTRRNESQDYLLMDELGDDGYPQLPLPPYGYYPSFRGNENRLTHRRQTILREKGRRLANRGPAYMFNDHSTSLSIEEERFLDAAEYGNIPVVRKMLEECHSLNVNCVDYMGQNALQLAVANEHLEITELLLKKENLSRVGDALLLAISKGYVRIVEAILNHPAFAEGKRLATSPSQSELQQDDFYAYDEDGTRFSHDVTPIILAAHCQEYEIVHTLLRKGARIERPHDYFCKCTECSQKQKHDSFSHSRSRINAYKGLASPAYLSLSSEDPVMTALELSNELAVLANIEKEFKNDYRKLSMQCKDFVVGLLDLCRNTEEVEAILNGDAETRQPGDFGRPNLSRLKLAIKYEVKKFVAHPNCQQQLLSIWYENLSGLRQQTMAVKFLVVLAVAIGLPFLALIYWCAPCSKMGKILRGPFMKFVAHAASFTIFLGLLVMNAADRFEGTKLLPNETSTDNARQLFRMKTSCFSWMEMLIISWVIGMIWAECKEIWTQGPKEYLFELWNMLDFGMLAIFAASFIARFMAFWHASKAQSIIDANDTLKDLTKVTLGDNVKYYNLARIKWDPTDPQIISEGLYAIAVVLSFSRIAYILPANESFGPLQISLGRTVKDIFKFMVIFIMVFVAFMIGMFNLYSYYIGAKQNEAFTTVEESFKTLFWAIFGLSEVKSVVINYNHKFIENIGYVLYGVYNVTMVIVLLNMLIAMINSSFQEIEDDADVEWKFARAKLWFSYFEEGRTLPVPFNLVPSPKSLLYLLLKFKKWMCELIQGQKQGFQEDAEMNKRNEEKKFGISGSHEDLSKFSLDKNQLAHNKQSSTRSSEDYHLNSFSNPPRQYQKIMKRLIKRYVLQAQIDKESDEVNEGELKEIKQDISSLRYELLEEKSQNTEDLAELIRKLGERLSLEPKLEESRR
TRPC4 potent: TRPC4 (mouse) allosteric potentiation | Q9QUQ5 | B-score at 10 µM | HEK293 TRPC4beta/mu-opioid, DAMGO EC20, Fluo-4 Ca2+ flux; stronger effect = higher value | hit rate 0.42% among 310,000 | AID 2227;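 active means B-score of calcium response area above 5 SD of library B-scores, with initial fluorescence ratio within 5 SD of library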
TRPC6 activator: activates the mouse TRPC6 cation channel. B-score at 10 µM. HEK293-TRPC6 membrane potential dye fluorescence; stronger effect = higher value. hit rate 0.13% among 310,000;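 active means B-score of the integrated fluorescence ratio above library mean plus 3 SD, and starting fluorescence ratio within library mean plus 5 SD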;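 further: higher score means more depolarization so channel activation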
TRPC4 inh: TRPC4 (mouse) channel inhibition; hit rate 0.39% among 300,000; HEK293 TRPC4beta/mu-opioid, DAMGO-evoked Fluo4 calcium flux; stronger effect = lower value; B-score at 10 µM; Q9QUQ5;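 active means B-score over 3 SD under the library average, no early fluorescence shift, positive overall ratio signal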
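Test system – stable TRPC4beta/mu-opioid receptor HEK293 cells · Probe or stimulus – DAMGO, a submaximal dose followed by a maximal one · Dosing – one concentration per compound · Signal – Fluo4 calcium fluorescence by kinetic imaging, 5 s 1 Hz baseline · Evaluation – per-well B score of integrated baseline-normalized Fluo4 ratio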
TRPC4 sel inh 2: second check of whether TRPC6 inhibitors also affect mouse TRPC4; shares compounds with TRPC6 inhibitor; HEK293 TRPC4/MOR, membrane potential dye fluorescence; channel activated by saturating DAMGO dose; inhibition, % at 10 µM; hit rate 42% among 920;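 active means compounds whose fluorescence signal differed from control wells by over 3 SD, either direction, in both duplicate plates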
TRPC4 spec: selectivity of TRPC6 inhibitors: effect on mouse TRPC4 | shares compounds with TRPC6 inhibitor | HEK293 TRPC4/mu-opioid, membrane potential fluorescence | activity change, negative = inhibition, % at 10 µM | hit rate 61% among 920 | AID 2777;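 active means rise or fall in signal beyond 3 SD of buffer-only wells in both replicate plates, either sign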;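 further: integrated kinetic ratio of fluorescence range over baseline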
HEK293 MPD ctr 2-1: second check of TRPC6 inhibitor effects in parental HEK293 cells. AID 2779. signal change vs control, % at 10 µM. parental HEK293 membrane potential dye fluorescence; maximal acetylcholine challenge after compound addition. hit rate 31% among 920. shares compounds with TRPC6 inhibitor;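 active means membrane potential signal moving either way by over 3 SD of the maximum-effect control, in both duplicate plates, meaning non-specific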
HEK293 MPD ctr-1: checks TRPC6 inhibitor effects in parental HEK293 cells | shares compounds with TRPC6 inhibitor | hit rate 60% among 920 | parental HEK293 membrane potential dye fluorescence | membrane potential signal change, % at 10 µM;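 active means membrane potential signal shifting up or down by more than 3 SD of buffer-only wells, on both duplicate plates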
HEK293 MPD ctr-2: checks TRPC6 modulator effects in parental HEK293 cells; membrane potential dye fluorescence; membrane potential signal change, % at 10 µM; hit rate 51% among 2,400; shares compounds with TRPC6 inhibitor; AID 488924;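 active means membrane potential signal moves up or down beyond 5 SD from buffer-only wells, on both duplicate plates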
HEK293 MPD ctr 2-2: second check of TRPC6 modulator effects in parental HEK293 cells; hit rate 14% among 2,400; shares compounds with TRPC6 inhibitor; inhibition, % at 10 µM; AID 488926; membrane potential dye fluorescence; after compound, maximal acetylcholine stimulation;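 active means membrane potential signal drops by more than 5 SD from the mean control signal, in both duplicate plates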
TRPC4/MOR mod: mouse TRPC4 off-target activity of TRPC6 modulators | shares compounds with TRPC6 inhibitor | HEK293 TRPC4/mu-opioid, membrane potential fluorescence | percent change from control (negative = decrease, positive = increase), % at 10 µM | hit rate 69% among 2,400;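 active means membrane potential signal moved up or down beyond 5 SD of buffer control wells, in both duplicate plates, actives on both sides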
TRPC4 ctr inh 2: second selectivity test of TRPC6 modulators against mouse TRPC4 | inhibition, % at 10 µM | AID 488928 | HEK293 TRPC4/mu-opioid, membrane potential dye fluorescence; stimulated with maximal-effect DAMGO | hit rate 55% among 2,400 | shares compounds with TRPC6 inhibitor;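 active means drop in membrane potential signal beyond 5 SD of the control wells in both duplicate plates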;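 further: TRPC4 counter screen for TRPC6 hits run under conditions tuned for TRPC6 not TRPC4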
TRPC6 block conf: mouse TRPC6 inhibitor confirmation; shares compounds with TRPC6 inhibitor; HEK293-TRPC6, membrane potential dye, ACh-evoked depolarization; inhibition, % at 10 µM; hit rate 43% among 3,300; AID 488960;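 active means fluorescence ratio falls more than 5 SD below the full-stimulation control mean, in both duplicate runs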;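 further: integrated fluorescence ratio of peak minus minimum over baseline after agonist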
TRPC6 act conf: confirmation of mouse TRPC6 activators | shares compounds with TRPC6 inhibitor | HEK293-TRPC6 membrane potential dye fluorescence, FDSS | activation, % at 10 µM | hit rate 11% among 2,800 | AID 488961;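 active means ratio signal rise beyond 5 SD above unstimulated control wells' mean, seen in both duplicate runs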
Of the large screens only hits and unclear results are named; the others gave an inactive call (follow-up assays come after a bar, where shown). The list is not random: actives were taken first. Their share in the collection is about 2.3%.

COC(=O)/C=C1/SC(=NC(=O)c2ccccc2)NC1=O	none
COc1ccccc1-c1nnc(SCC(=O)N2CCCC2)o1	none
NCCNC[C@@H]1COC2(CCCCCCCCCCC2)O1	TRPC6 inhibitor -6.92 | TRPC4 sel inh 2 33.0% | TRPC4 spec 1.8% | HEK293 MPD ctr 2-1 inactive | HEK293 MPD ctr-1 7.8% | TRPC6 block conf 61.8% | TRPC6 act conf inactive
CCc1cccc(CC)c1NC(=O)C1CCN(C(=O)c2ccco2)CC1	none
CCN(C1CCCCC1)S(=O)(=O)c1ccc(S(=O)(=O)N2CCN(CCC#N)CC2)cc1	TRPC6 inhibitor -5.5 | HEK293 MPD ctr-2 inactive | HEK293 MPD ctr 2-2 inactive | TRPC4/MOR mod 10% | TRPC4 ctr inh 2 inactive | TRPC6 block conf 38% | TRPC6 act conf inactive
Cc1cc(C)c2c(n1)nn1c(NCCCN(C)C)cc(C)nc21	none
OC(CC#CCN1CCCC1)(c1ccccc1)c1ccccc1	TRPC6 inhibitor -5.3 | HEK293 MPD ctr-2 114% | HEK293 MPD ctr 2-2 63% | TRPC4/MOR mod 15% | TRPC4 ctr inh 2 inactive | TRPC6 block conf 65%
COc1ccc(N2CCN(CCNC(=O)Nc3ccc(C)cc3Cl)CC2)cc1	none
CCC(C)NC(=O)CN(c1ccc(Cl)c(Cl)c1)S(C)(=O)=O (centres undefined)	none
c1cncc(CNc2nc(-c3cccnc3)nc3ccccc23)c1	none
COc1ccc(S(=O)(=O)NCC(=O)N(CC(=O)NCC2CCCO2)Cc2ccccc2)cc1 (centres undefined)	none
CSc1ccc(CN2CCC(n3nccc3NC(=O)CCCc3ccccc3)CC2)cc1	none
Clc1ccc2c(c1)C(N1CCNCC1)=Nc1ccccc1O2	TRPC6 inhibitor -5.1 | HEK293 MPD ctr-2 inactive | HEK293 MPD ctr 2-2 inactive | TRPC4/MOR mod 8.0% | TRPC4 ctr inh 2 48.0% | TRPC6 block conf inactive | TRPC6 act conf inactive
O=C(NNC1=C(C(=O)C(F)(F)F)CCC1)c1ccccc1O	TRPC6 inhibitor -5.2 | HEK293 MPD ctr-2 inactive | HEK293 MPD ctr 2-2 inactive | TRPC4/MOR mod inactive | TRPC4 ctr inh 2 inactive | TRPC6 block conf 38% | TRPC6 act conf inactive
Cc1nc(Nc2ccncc2)c2oc3ccccc3c2n1	TRPC6 inhibitor -6.4 | HEK293 MPD ctr-2 106% | HEK293 MPD ctr 2-2 113% | TRPC4/MOR mod 11% | TRPC4 ctr inh 2 inactive | TRPC6 block conf 56% | TRPC6 act conf inactive
CCN(CC)CCCNC(=O)c1cc(-c2ccc(Cl)c(Cl)c2)on1	TRPC6 inhibitor -6.44 | HEK293 MPD ctr-2 149.0% | HEK293 MPD ctr 2-2 inactive | TRPC4/MOR mod 25.5% | TRPC4 ctr inh 2 54.0% | TRPC6 block conf inactive
CC(C)Cc1nnc(NC(=O)c2ccc3c(=O)n4c(nc3c2)CCC4)s1	TRPC6 inhibitor -7.7 | TRPC4 sel inh 2 inactive | TRPC4 spec -15% | HEK293 MPD ctr 2-1 inactive | HEK293 MPD ctr-1 -280% | TRPC6 block conf inactive | TRPC6 act conf inactive
CCC(C(=O)NC(C)(C)C)N(Cc1ccc(F)cc1)C(=O)c1snc(C(N)=O)c1N (centres undefined)	none
CC[n+]1c(/C=C2/C=C(C)CC(C)C2)sc2ccccc21 (centres undefined)	none
CCCc1ccc(S(=O)(=O)N(C)S(=O)(=O)c2ccc(F)cc2)cc1	none
Cc1cccc(NC(=S)N(CCCN(C)C)Cc2cc3cc4c(cc3[nH]c2=O)OCO4)c1	none
CCCN(CC(=O)Nc1ccccc1C)C(=O)C1CCN(C(=O)Nc2ccccc2)CC1	none
CCN(CC)Cc1ccc(OC)c(Cl)c1	none
COc1ccc(N2CCN(C3CCCN(C(=O)c4cccc(C)n4)C3)CC2)cc1 (centres undefined)	none
CCOC(=O)c1sc(=S)n(-c2ccc(OC)cc2)c1C	TRPC6 inhibitor -6.3 | HEK293 MPD ctr-2 inactive | HEK293 MPD ctr 2-2 inactive | TRPC4/MOR mod 10% | TRPC4 ctr inh 2 inactive | TRPC6 block conf 52%
CCOC(=O)c1c(N)sc2c1CCN(CCc1ccccc1)C2	TRPC6 inhibitor -5.9 | HEK293 MPD ctr-2 inactive | HEK293 MPD ctr 2-2 inactive | TRPC4/MOR mod 22% | TRPC4 ctr inh 2 34% | TRPC6 block conf inactive | TRPC6 act conf inactive
CCN(CC)CCOC(=O)c1cccc(Cl)c1	none
O=C1S/C(=C/c2ccc(N3CCOCC3)o2)C(=O)N1Cc1c(F)cccc1Cl	TRPC6 activator 17 | HEK293 MPD ctr-2 inactive | HEK293 MPD ctr 2-2 inactive | TRPC4/MOR mod 100% | TRPC4 ctr inh 2 inactive | TRPC6 block conf inactive | TRPC6 act conf inactive
c1csc(-c2nn3c(C4COc5ccccc5O4)nnc3s2)c1 (centres undefined)	TRPC6 inhibitor -12 | HEK293 MPD ctr-2 inactive | HEK293 MPD ctr 2-2 inactive | TRPC4/MOR mod inactive | TRPC4 ctr inh 2 inactive | TRPC6 block conf inactive | TRPC6 act conf inactive
Cc1ccc(CNC(=O)c2cc3c(=O)n(C)c4ccccc4c3n2C)cc1	none
Cc1ccccc1OCC(O)Cn1c(=N)n(Cc2ccccc2)c2ccccc21 (centres undefined)	TRPC4 act 64, TRPC6 inhibitor -5.1, TRPC4 inh -6 | HEK293 MPD ctr-2 120% | HEK293 MPD ctr 2-2 inactive | TRPC4/MOR mod 40% | TRPC4 ctr inh 2 102% | TRPC6 block conf 70%
COc1ccc(CN(C)C(=O)c2[nH]c(C)c(C(C)=O)c2C)cc1F	none
COc1ccc(-c2nn(-c3ccccc3)cc2C(=O)OCC(=O)c2ccc(C)c([N+](=O)[O-])c2)cc1	none
OCC1(Cc2ccccc2Cl)CCN(C/C=C/c2ccccc2)CC1	TRPC6 inhibitor -5.3 | HEK293 MPD ctr-2 132% | HEK293 MPD ctr 2-2 inactive | TRPC4/MOR mod 25% | TRPC4 ctr inh 2 60% | TRPC6 block conf inactive

Screens as filed in PubChem.
